{
  "source": "ChEMBL document CHEMBL4312027",
  "about": "“Synthesis, characterization, and biological activity of a triphenylphosphonium-containing imidazolium salt against select bladder cancer cell lines” (Eur J Med Chem, 2020)",
  "key": {"RT-112 [1]": {"tested_on": "RT-112", "assay": "Mito-toxicity in mitochondria isolated from human RT112 cells assessed as increase in cytochrome C release at 100 uM incubated for 1 hr and measured after 1 to 4 hrs incubation in preservative buffer by Western blot analysis", "type": "functional"}, "RT-112 [2]": {"tested_on": "RT-112", "assay": "Induction of mitochondrial membrane depolarization in human RT112 cells at 100 uM incubated for 1 hr and measured after 2 hrs recovery time by JC-1 staining based confocal microscopy", "type": "functional, cell-based", "summary_of_the_method": "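RT112 cells plated on glass-bottom dishes and incubated overnight. They were treated for 45 min, then JC-1 (final 10 μg/mL) was added to the medium for a further 15 min. Live cells were imaged by confocal microscopy (ex 485 nm; em 530 and 590 nm) every 15 min for 6 h. Red polarized versus green depolarized mitochondria were scored, with CCCP as positive control.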"}},
  "note": "Calls of active or inactive are those of the source. No cut-off for these calls is given here.",
  "data": [
    {"smiles": "N#CC(C#N)=NNc1cccc(Cl)c1", "values": [
      {"measurement": "Activity", "setting": "RT-112 [1]", "result": "Active"},
      {"measurement": "Activity", "setting": "RT-112 [2]", "result": "Active"}
    ]}
  ]
}
